Measured values from different studies.
Each line is one published result; the experiments were not run side by side.
CDK1: Cyclin-dependent kinase 1 (CDK1, Homo sapiens, UniProt P06493)
CDK9: Cyclin-dependent kinase 9 (CDK9, Homo sapiens, UniProt P50750)

| Structure (SMILES) | target | test | system | conditions | endpoint | result |
| --- | --- | --- | --- | --- | --- | --- |
| CCN(CC)CCNC(=O)c1ccc(NCN2C(=O)NC(c3ccccc3)(c3ccccc3)C2=O)cc1 | Mitogen-activated protein kinase 3 (MAPK3, Homo sapiens, UniProt P27361) | enzyme activity, inhibitor, ADP detection | – | 10 µM | inhibition | 43.6% |
| C[C@H]1CN(c2ccc(C3CCC(=O)NC3=O)cc2F)CCN1CC12CCC(NS(=O)(=O)c3ccc(Nc4ncc(C(F)(F)F)c(N5CCC[C@](C)(O)C5)n4)c(F)c3)(CC1)CO2 (stereo partly shown) | CDK1 | protein level, degrader, western blot | TOV21G | – | Dmax | 32% |
| CC(C)(C)c1cnc(CSc2cnc(NC(=O)C3CCN(C(=O)CCCCCCCCCN4Cc5cc6c(cc5C4)C(=O)N(C4CCC(=O)NC4=O)C6=O)CC3)s2)o1 (stereo not shown) | CDK9 | protein level, degrader, western blot | TC-71 | 25 nM | inhibition | 91.8% |
| COc1ccc2oc(-c3ccc4nc(N)oc4c3)c/c(=N\c3ccccc3NC(=O)CCN)c2c1 | 5'-AMP-activated protein kinase catalytic subunit alpha-2 (PRKAA2, Homo sapiens, UniProt P54646) | binding | – | 1 µM | remaining binding | 103% |
| CC(C)(C)c1cnc(CSc2cnc(NC(=O)C3CCN(C(=O)CCCCCCCCCCN4Cc5cc6c(cc5C4)C(=O)N(C4CCC(=O)NC4=O)C6=O)CC3)s2)o1 (stereo not shown) | CDK9 | protein level, degrader, western blot | TC-71 | 25 nM | inhibition | 89.1% |
| CCCCC(=O)Nc1ccc(-c2ccc3ncn(CCC)c(=O)c3c2)cn1 | Ankyrin repeat and protein kinase domain-containing protein 1 (ANKK1, Homo sapiens, UniProt Q8NFD2) | binding, competition with immobilised ligand | – | 0.5 µM | remaining binding | 100% |
| Cc1cc2c(C(N)=O)c(N)n(-c3c(C)ccc(O)c3C)c2nc1C | Proto-oncogene tyrosine-protein kinase Src (SRC, Homo sapiens, UniProt P12931) | enzyme activity, inhibitor, TR-FRET | – | 10 µM | inhibition | 101% |
| CC(=O)ON=C1C=CC(=C(C#N)c2ccccc2)C=C1 | Dual specificity protein kinase CLK1 (Clk1, Mus musculus, UniProt P22518) | enzyme activity, inhibitor, ADP detection | – | 20 µM | activity vs control | 99% |
| C[C@H]1CN(CC2CCN(c3ccc(C4CCC(=O)NC4=O)cc3F)CC2)CC[C@H]1NS(=O)(=O)c1ccc(Nc2ncc(C(F)(F)F)c(N3CCC[C@](C)(O)C3)n2)c(F)c1 (stereo partly shown) | CDK1 | protein level, degrader, western blot | TOV21G | – | Dmax | 40% |
| C1=C/COCc2cc(ccc2OCCN2CCCC2)Nc2nccc(n2)-c2cccc(c2)COC/1 | Tyrosine-protein kinase Mer (MERTK, Homo sapiens, UniProt Q12866) | binding | – | 0.1 µM | remaining binding | 80% |
| CC(C)(C)c1cnc(CSc2cnc(NC(=O)C3CCN(C(=O)CCCCCCN4Cc5cc6c(cc5C4)C(=O)N(C4CCC(=O)NC4=O)C6=O)CC3)s2)o1 (stereo not shown) | CDK9 | protein level, degrader, western blot | TC-71 | 25 nM | inhibition | 95.8% |
| NC/C(=C\F)COc1cccc(Cn2c(=S)[nH]c(=O)c3[nH]cnc32)c1 | Myeloperoxidase (Mus musculus, UniProt P11247) | enzyme activity, inhibitor | – | 0.25 µM | remaining activity | 9.08% |
| C#Cc1cc(-c2cc(Nc3nc(N[C@@H](C)c4ccc(F)cn4)ncc3Cl)n[nH]2)ccc1C=O | Serine/threonine-protein kinase Sgk2 (SGK2, Homo sapiens, UniProt Q9HBY8) | enzyme activity, inhibitor | – | 0.2 µM | inhibition | 4.48% |
